Test results from ChEMBL document CHEMBL4017453, “Design, synthesis and optimization of bis-amide derivatives as CSF1R inhibitors” (Bioorg Med Chem Lett, 2017).
pIC50: −log10 of the molar value. Values after ≈ are worked out from the molar mass of the structure shown. Each block holds one molecule with its values, some of them ahead of it. Active and inactive are the calls of the source. No cut-off for these calls is given here.

What was measured:
RAW264.7 = assay: Growth inhibition of mouse RAW264.7 cells at 1 uM after 72 hrs by CellTiter-Glo luminescent assay relative to control; type: functional; settings: for inhibition of growth at 1 µM: RAW264.7, 72 h, read-out: GI
[1] = Growth inhibition of mouse BMMC at 1 uM after 72 hrs by CellTiter-Glo luminescent assay relative to control; type: functional; settings: read-out: GI
Outline: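 Cell viability in primary mouse bone marrow-derived macrophages, which depend on CSF1 for survival; inhibition measured at 1 single concentration.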

[2] = molecular target: Mast/stem cell growth factor receptor Kit (Homo sapiens, UniProt P10721); assay: Inhibition of human c-Kit using poly[Glu:Tyr] (4:1) as substrate measured after 2 hrs in presence of [33gammaP]ATP by […] ion exchange chromatographic method
Outline: (§1)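 Radiometric kinase assay: enzyme incubated with [γ-33P]-ATP and peptide substrate; IC50 curves fitted per compound. Selectivity expressed as c-Kit IC50 over CSF1R IC50.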

[3] = molecular target: Macrophage colony-stimulating factor 1 receptor (Homo sapiens, UniProt P07333); assay: Inhibition of human CSF1R using poly[Glu:Tyr] (4:1) as substrate incubated for 2 hrs in presence of [33gammaP]ATP by P81 ion exchange chromatographic method
[4] = Stability in human liver microsomes assessed as compound remaining at 1 uM after 30 mins in presence of NADPH by LC/MS/MS analysis; type: ADME, microsome; settings: read-out: Stability
Outline: (§2)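 Metabolic stability in human or mouse liver microsomes supplemented with NADPH; reported as percent of parent remaining relative to time-zero control.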

[5] = Stability in mouse liver microsomes assessed as compound remaining at 1 uM after 30 mins in presence of NADPH by LC/MS/MS analysis; type: ADME, microsome; settings: read-out: Stability; outline: as §2
Liver [6] = assay: Drug level in mouse liver microsomes treated with N-(4-methyl-3-(3-(1-methyl-1H-pyrazol-4-yl)benzamido)phenyl)-4-((4-methylpiperazin-1-yl)methyl)-3-(trifluoromethyl)benzamide at 10 uM measured after 1 hr in presence of NADPH; type: ADME, microsome
[7] = Kinetic solubility of the compound in PBS buffer at pH 7.4 at […] after 1 hr by nephelometry; type: physicochemical; settings: read-out: Kinetic_solubility
Outline: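 Kinetic solubility determined in isotonic phosphate buffer.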

[8] = Stability in human plasma assessed as compound remaining at 1 uM after 4 hrs by LC/MS/MS analysis; type: ADME, cell-free; settings: read-out: Stability
Outline: (§3)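 Test article incubated 4 h in human or mouse plasma to probe amidase hydrolysis; percent parent remaining versus time-zero control.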

[9] = Terminal half life in CD-1 mouse at 2 mg/kg, iv; type: ADME, organism-based; settings: in vivo, read-out: beta t1/2 (converted)
Outline: (§4)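 Mice given a single IV dose (2 mg/kg) or oral dose (10 mg/kg); plasma levels followed over time. AUClast taken from time 0 to last quantifiable concentration; Cmax and Tmax read from observed profile; CL is systemic clearance and Vss volume at steady state, both from IV; oral bioavailability derived from PO versus IV exposure.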

[10] = Stability in mouse plasma assessed as compound remaining at 1 uM after 4 hrs by LC/MS/MS analysis; type: ADME, cell-free; settings: read-out: Stability; outline: as §3
[11] = Volume of distribution at steady state in CD-1 mouse at 2 mg/kg, iv; type: ADME, organism-based; settings: in vivo, read-out: Vdss; outline: as §4
[12] = AUC (0 to last) in CD-1 mouse at 2 mg/kg, iv; type: ADME, organism-based; set-up: dose 2 mg/kg, time 0 - last, route intravenous; settings: in vivo; outline: as §4
[13] = Tmax in CD-1 mouse at 10 mg/kg, po; type: ADME, organism-based; settings: in vivo; outline: as §4
[14] = Cmax in CD-1 mouse plasma at 10 mg/kg, po; type: ADME, organism-based; set-up: dose 10 mg/kg, route oral; outline: as §4
Liver [15] = assay: Drug metabolism in mouse liver microsomes assessed as demethylation by measuring N-(4-methyl-3-(3-(1-methyl-1H-pyrazol-4-yl)benzamido)phenyl)-4-(piperazin-1-ylmethyl)-3-(trifluoromethyl)benzamide level at 10 uM measured after 1 hr in presence of NADPH; type: ADME, microsome
[16] = AUC (0 to last) in CD-1 mouse at 10 mg/kg, po; type: ADME, organism-based; set-up: dose 10 mg/kg, route oral, time 0 - last; settings: in vivo; outline: as §4
[17] = Terminal half life in CD-1 mouse at 10 mg/kg, po; type: ADME, organism-based; settings: in vivo, read-out: beta t1/2 (converted); outline: as §4
[18] = Oral bioavailability in CD-1 mouse at 10 mg/kg; type: ADME, organism-based; settings: in vivo; outline: as §4
[19] = Systemic clearance in CD-1 mouse at 2 mg/kg, iv; type: ADME, organism-based; settings: in vivo; outline: as §4
[20] = Clearance in iv dosed mouse; type: ADME, organism-based; settings: in vivo; outline: as §4
[21] = Cmax in CD-1 mouse plasma at 2 mg/kg, iv; type: ADME, organism-based; set-up: dose 2 mg/kg, route intravenous; outline: as §4
[22] = Apparent permeability from basolateral to apical side in human Caco2 cells at 10 uM incubated for 60 mins by LC-MS/MS analysis; type: ADME, cell-based, Caco-2; settings: for Papp B→A at 1 h, 10 µM: Caco-2
Outline: (§5)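 Caco2 monolayer permeability measured in apical-to-basolateral and basolateral-to-apical directions; mean Papp with SD reported, efflux ratio calculated from the two directions.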

[23] = Apparent permeability from apical to basolateral side in human Caco2 cells at 10 uM incubated for 60 mins by LC-MS/MS analysis; type: ADME, cell-based, Caco-2; settings: for Papp A→B at 1 h, 10 µM: Caco-2; outline: as §5
Homo sapiens = species on record: Homo sapiens; assay: Selectivity ratio of IC50 for human c-Kit to IC50 for human CSF1R; outline: as §1

Chain of Mast/stem cell growth factor receptor Kit (P10721 whole entry): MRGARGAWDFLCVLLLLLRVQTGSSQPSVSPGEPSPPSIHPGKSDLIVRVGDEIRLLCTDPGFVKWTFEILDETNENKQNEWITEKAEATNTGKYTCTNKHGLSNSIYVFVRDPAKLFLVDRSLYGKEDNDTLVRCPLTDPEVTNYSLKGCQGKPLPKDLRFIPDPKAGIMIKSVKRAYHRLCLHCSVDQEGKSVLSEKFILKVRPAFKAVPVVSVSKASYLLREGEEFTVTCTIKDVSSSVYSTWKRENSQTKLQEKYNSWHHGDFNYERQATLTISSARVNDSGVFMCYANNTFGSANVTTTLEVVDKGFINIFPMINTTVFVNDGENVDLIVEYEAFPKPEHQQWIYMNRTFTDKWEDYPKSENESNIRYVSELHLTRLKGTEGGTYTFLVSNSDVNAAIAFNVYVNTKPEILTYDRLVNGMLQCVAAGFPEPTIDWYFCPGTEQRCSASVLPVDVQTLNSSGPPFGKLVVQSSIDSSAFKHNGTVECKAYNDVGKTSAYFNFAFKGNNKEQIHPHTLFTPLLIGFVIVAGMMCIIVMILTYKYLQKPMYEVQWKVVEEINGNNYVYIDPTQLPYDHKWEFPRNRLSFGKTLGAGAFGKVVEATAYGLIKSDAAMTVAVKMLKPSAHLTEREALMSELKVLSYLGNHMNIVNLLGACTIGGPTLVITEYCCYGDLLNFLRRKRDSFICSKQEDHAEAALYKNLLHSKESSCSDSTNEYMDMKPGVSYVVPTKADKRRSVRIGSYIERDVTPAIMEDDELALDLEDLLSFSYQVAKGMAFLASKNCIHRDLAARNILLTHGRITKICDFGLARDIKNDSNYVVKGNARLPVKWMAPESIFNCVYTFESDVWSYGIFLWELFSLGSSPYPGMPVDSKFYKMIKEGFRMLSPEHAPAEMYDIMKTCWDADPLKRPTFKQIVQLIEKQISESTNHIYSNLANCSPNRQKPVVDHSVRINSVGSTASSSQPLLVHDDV
Chain of Macrophage colony-stimulating factor 1 receptor (P07333 whole entry): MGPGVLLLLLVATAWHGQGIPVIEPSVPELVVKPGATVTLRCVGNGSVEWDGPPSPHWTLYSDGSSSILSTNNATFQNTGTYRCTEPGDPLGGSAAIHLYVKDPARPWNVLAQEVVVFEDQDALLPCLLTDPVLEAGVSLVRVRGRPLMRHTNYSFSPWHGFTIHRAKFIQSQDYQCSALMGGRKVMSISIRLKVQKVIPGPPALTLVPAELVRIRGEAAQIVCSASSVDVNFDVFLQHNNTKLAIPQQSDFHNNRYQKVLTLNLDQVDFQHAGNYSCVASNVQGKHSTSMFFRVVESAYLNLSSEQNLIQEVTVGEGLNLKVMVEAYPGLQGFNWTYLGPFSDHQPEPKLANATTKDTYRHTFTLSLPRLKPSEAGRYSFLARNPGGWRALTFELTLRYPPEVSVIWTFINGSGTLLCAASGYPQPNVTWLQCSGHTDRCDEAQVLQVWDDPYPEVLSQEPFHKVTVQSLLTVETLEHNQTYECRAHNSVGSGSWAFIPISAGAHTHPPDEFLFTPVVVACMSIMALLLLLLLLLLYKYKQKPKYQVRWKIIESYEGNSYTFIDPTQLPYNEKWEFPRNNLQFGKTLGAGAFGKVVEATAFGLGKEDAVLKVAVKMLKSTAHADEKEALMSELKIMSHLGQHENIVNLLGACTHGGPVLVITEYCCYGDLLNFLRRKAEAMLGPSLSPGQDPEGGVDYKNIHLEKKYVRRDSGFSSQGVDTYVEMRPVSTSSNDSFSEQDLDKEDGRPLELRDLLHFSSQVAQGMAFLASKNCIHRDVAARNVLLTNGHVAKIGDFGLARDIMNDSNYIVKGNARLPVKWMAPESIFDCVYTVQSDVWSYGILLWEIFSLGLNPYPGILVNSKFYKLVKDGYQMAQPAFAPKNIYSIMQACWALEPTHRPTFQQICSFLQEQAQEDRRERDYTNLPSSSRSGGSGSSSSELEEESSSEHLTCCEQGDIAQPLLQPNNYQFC

Structure (SMILES): Cc1ccc(C(=O)Nc2ccc(CN3CCN(C)CC3)cc2)cc1NC(=O)c1cccc(-c2cccs2)c1
inhibition of growth at 1 µM (RAW264.7): 8%
inhibition of growth at 1 µM [1]: 11%
pIC50 [2]: < 5.00
pIC50 [3]: < 5.00

Structure (SMILES): Cc1ccc(NC(=O)c2ccc(CN3CCNCC3)c(C(F)(F)F)c2)cc1NC(=O)c1cccc(-c2cnn(C)c2)c1
remaining at 0.5 h, 1 µM [4]: 85%
remaining at 0.5 h, 1 µM [5]: 72%
inhibition of growth at 1 µM [1]: 44%
Drug metabolism (Liver [6]): Metabolite_Detected
pIC50 [2]: 5.52

Structure (SMILES): Cc1ccc(NC(=O)c2ccc(CN3CCN(C)CC3)c(C(F)(F)F)c2)cc1NC(=O)c1cccc(-c2cncnc2)c1
growth inhibition (GI) (RAW264.7): inactive
inhibition of growth at 1 µM [1]: 76%
pIC50 [2]: 5.22

Structure (SMILES): Cc1ccc(C(=O)Nc2ccc(CN3CCN(C)CC3)c(C(F)(F)F)c2)cc1NCc1cccc(-c2cccs2)c1
pIC50 [2]: < 5.00

Structure (SMILES): Cc1ccc(C(=O)Nc2ccc(CN3CCN(C)CC3)c(C(F)(F)F)c2)cc1N(C)C(=O)c1cccc(-c2cccs2)c1
pIC50 [2]: < 5.00

Structure (SMILES): Cc1ccc(C(=O)Nc2ccc(CN3CCN(C)CC3)c(Cl)c2)cc1NC(=O)c1cccc(-c2cccs2)c1
inhibition of growth at 1 µM (RAW264.7): 4%
inhibition of growth at 1 µM [1]: 20%
pIC50 [2]: 5.57

Structure (SMILES): Cc1ccc(NC(=O)c2ccc(CN3CCN(C)CC3)c(C(F)(F)F)c2)cc1NC(=O)c1cccc(-c2cccnc2)c1
growth inhibition (GI) (RAW264.7): inactive
inhibition of growth at 1 µM [1]: 84%
pIC50 [2]: 6.05

Structure (SMILES): Cc1ccc(NC(=O)c2ccc(CN3CCN(C)CC3)c(C(F)(F)F)c2)cc1NC(=O)c1cccc(-c2ccccn2)c1
growth inhibition (GI) (RAW264.7): inactive
inhibition of growth at 1 µM [1]: 31%
pIC50 [2]: 4.82

Structure (SMILES): Cc1ccc(NC(=O)c2ccc(CN3CCN(C)CC3)c(C(F)(F)F)c2)cc1NC(=O)c1cccc(-c2nn[nH]n2)c1
growth inhibition (GI) (RAW264.7): inactive
inhibition of growth at 1 µM [1]: 2.4%
pIC50 [2]: 5.12

Structure (SMILES): Cc1ccc(NC(=O)c2ccc(CN3CCN(C)CC3)c(C(F)(F)F)c2)cc1NC(=O)c1cccc(-c2cccs2)c1
pIC50 [2]: 5.77

Structure (SMILES): Cc1ccc(NC(=O)c2cccc(C(F)(F)F)c2)cc1NC(=O)c1cnc(N)nc1
remaining at 0.5 h, 1 µM [4]: 91%
remaining at 0.5 h, 1 µM [5]: 65%
growth inhibition (GI) (RAW264.7): inactive
inhibition of growth at 1 µM [1]: 86%
Papp B→A at 1 h, 10 µM [22]: 5.3 ×10⁻⁶ cm/s
pIC50 [2]: 6.09
Papp A→B at 1 h, 10 µM [23]: 0.1 ×10⁻⁶ cm/s

Structure (SMILES): Cc1ccc(C(=O)N(C)c2ccc(CN3CCN(C)CC3)c(C(F)(F)F)c2)cc1NC(=O)c1cccc(-c2cccs2)c1
pIC50 [2]: 5.23

Now those with a higher pIC50 [2], led by results:

pIC50 [2]: 6.57
Structure (SMILES): Cc1ccc(CNc2ccc(CN3CCN(C)CC3)c(C(F)(F)F)c2)cc1NC(=O)c1cccc(-c2cccs2)c1

solubility kinetic at 1 h [7]: 4.7 µM (≈ 2.78 µg/mL)
remaining at 4 h, 1 µM [8]: 95%
remaining at 0.5 h, 1 µM [4]: 46 to 47%
remaining at 0.5 h, 1 µM [5]: 7%
half-life [9]: 13.8 min
remaining at 4 h, 1 µM [10]: 67%
Vd [11]: 4.23 L/kg
AUC(0-t) [12]: 0.27 µM·h
Tmax [13]: 15 min
Cmax [14]: 160 nM
Drug metabolism (Liver [15]): Metabolite_Detected
pIC50 [2]: 6.13
AUC(0-t) [16]: 0.16 µM·h
half-life [17]: 79.2 min
bioavailability [18]: 11%
clearance [19]: 210 mL/min/kg
clearance [20]: 210 mL/min/kg
Cmax [21]: 850 nM
Structure (SMILES): Cc1ccc(NC(=O)c2ccc(CN3CCN(C)CC3)c(C(F)(F)F)c2)cc1NC(=O)c1cccc(-c2cnn(C)c2)c1
growth inhibition (GI) (RAW264.7): inactive
inhibition of growth at 1 µM [1]: 81%

pIC50 [2]: 6.72
Structure (SMILES): CN1CCN(Cc2ccc(NC(=O)c3ccc(Cl)c(NC(=O)c4cccc(-c5cccs5)c4)c3)cc2C(F)(F)F)CC1
inhibition of growth at 1 µM (RAW264.7): 8%
inhibition of growth at 1 µM [1]: -7%

pIC50 [2]: 6.36
Structure (SMILES): Cc1ccc(C(=O)Nc2ccc(CN3CCN(C)CC3)c(C(F)(F)F)c2)cc1NC(=O)c1cccc(-c2cccs2)c1
inhibition of growth at 1 µM (RAW264.7): 7%
inhibition of growth at 1 µM [1]: 22%

pIC50 [2]: 6.68
Structure (SMILES): Cc1ccc(C(=O)Nc2ccc(CN3CCN(C)CC3)c(C(F)(F)F)c2)cc1NC(=O)c1cccc(-c2cccnc2)c1
inhibition of growth at 1 µM (RAW264.7): 6%
inhibition of growth at 1 µM [1]: 61%

remaining at 0.5 h, 1 µM [4]: 60%
remaining at 0.5 h, 1 µM [5]: 57%
Papp ([22]; caco-2, 1 h, 10 µM): 36.3 ×10⁻⁶ cm/s
pIC50 [2]: 6.74
Papp ([23]; caco-2, 1 h, 10 µM): 0.5 ×10⁻⁶ cm/s
Structure (SMILES): Cc1ncc(NC(=O)c2cccc(C(F)(F)F)c2)cc1NC(=O)c1cncc(-c2cnn(C)c2)c1
growth inhibition (GI) (RAW264.7): inactive
inhibition of growth at 1 µM [1]: 87%

pIC50 [2]: 6.51
Structure (SMILES): Cc1ccc(C(=O)Nc2ccc(CN3CCN(C)CC3)c(C(F)(F)F)c2)cc1NC(=O)c1cccc(-c2cncnc2)c1
inhibition of growth at 1 µM (RAW264.7): 9%
inhibition of growth at 1 µM [1]: 64%

remaining at 0.5 h, 1 µM [4]: 37%
remaining at 0.5 h, 1 µM [5]: 63%
half-life [9]: 52.2 min
Vd [11]: 1.1 L/kg
AUC(0-t) [12]: 2.24 µM·h
Tmax [13]: 30 min
Cmax [14]: 4600 nM
Papp B→A at 1 h, 10 µM [22]: 32.5 ×10⁻⁶ cm/s
pIC50 [2]: 7.22
AUC(0-t) [16]: 6.94 µM·h
half-life [17]: 108 min
bioavailability [18]: 64%
clearance [19]: 31 mL/min/kg
Cmax [21]: 3550 nM
Papp A→B at 1 h, 10 µM [23]: 12.5 ×10⁻⁶ cm/s
Structure (SMILES): Cc1ccc(NC(=O)c2cccc(C(F)(F)F)c2)cc1NC(=O)c1cncc(-c2cnn(C)c2)c1
growth inhibition (GI) (RAW264.7): inactive
inhibition of growth at 1 µM [1]: 96%

remaining at 0.5 h, 1 µM [4]: 68%
remaining at 0.5 h, 1 µM [5]: 74%
pIC50 [2]: 6.89
Structure (SMILES): Cc1ccc(NC(=O)c2cccc(C(F)(F)F)c2)cc1NC(=O)c1cccc(-c2cnn(C)c2)c1
growth inhibition (GI) (RAW264.7): inactive

pIC50 [2]: 7.70
pIC50 [3]: > 9.30
Structure (SMILES): Cc1ccc(NC(=O)c2ccc(CN3CCN(C)CC3)c(C(F)(F)F)c2)cc1NC(=O)c1cccc(-c2cn[nH]c2)c1
growth inhibition (GI) (RAW264.7): inactive
inhibition of growth at 1 µM [1]: 80%
Ratio IC50 (Homo sapiens): > 40

pIC50 [2]: 6.41
Structure (SMILES): Cc1ccc(NC(=O)c2ccc(CN3CCN(C)CC3)c(C(F)(F)F)c2)cc1NC(=O)c1cccc(-c2ccncc2)c1
growth inhibition (GI) (RAW264.7): inactive
inhibition of growth at 1 µM [1]: 72%
